Data from PubChem BioAssay AID504338 (NMMLSC, 2011).
Where “and” joins values, the source holds several entries; their conditions need not be identical. Identical values can stand only once. Values without a mark were called inactive. Calls of active or inactive are those of the source.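 How the source made its calls: active means GFP response vs DMSO above 150% with enough events counted; inconclusive means fewer than 70 events counted for a yeast strain; inactive means the rest.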

Assay: yeast TOR reporter LAP4-GFP retest – cell-based, third cherry pick, flow cytometry, confirmation (AID 504338);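 further: ratio to plate DMSO wells so 100% equals DMSO level rather than 0%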
Conditions: S. cerevisiae LAP4-GFP strain, 3 h, at 10 µM, stronger effect = higher value
Summary of the method: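 Material: Saccharomyces cerevisiae strain expressing LAP4-GFP fusion protein / Compound: 10 µM, one concentration / Incubation: compound exposure for 3 h at 30 °C / Detection: high-throughput flow cytometry of GFP, single-cell scatter gate / Measure: median GFP fluorescence as percent of plate DMSO-well average / Benchmarks: rapamycin 400 ng/mL high, DMSO low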

Row | Compound | GFP response vs DMSO
1 | O=C(O)c1ccc(C=NNC(=O)c2cccc3ccccc23)cc1 | 104%
2 | Cc1ccc(NC(=O)O/N=C2\CCCCC2c2ccc([N+](=O)[O-])cc2[N+](=O)[O-])cc1 (centres undefined) | 103%
3 | CCOC(=O)CS(=O)(=O)c1nc(-c2ccccc2)cc(C(F)(F)F)n1 | 182% (active)
4 | CCN(CC)c1ncnc2ccc(Br)cc12 | 101%
5 | C/C(=C\C(=O)c1ccccc1)Nc1ccc(O)cc1 | 101%
6 | CCCC(=O)Nn1cnc2c(c1=O)C1(CCCCC1)Cc1ccccc1-2 | 103%
7 | O=C(Nc1ccccc1)O/N=C1/CCCc2occc21 | 107%
8 | C/C(=C\C(=O)c1ccccc1)Nc1cccc(O)c1 | 107%
9 | FC(F)Oc1cccc2cccnc12 | 101%
10 | C/C(=C\C(=O)c1ccc(C)cc1)Nc1cccc(O)c1 | 106%
11 | CNc1cccc2c1C(=O)c1ccccc1C2=O | 107%
12 | Cc1ccc2c(Cl)cc(Cl)c(O)c2n1 | 193% (active)
13 | CCC(C)Nc1nc(N)c([N+](=O)[O-])c(Nc2ccccc2OC)n1 (centres undefined) | 97.2%
14 | CC1=CN2C(=N)/C(=C/c3ccc([N+](=O)[O-])o3)C(=O)N=C2S1 | 3330% (active)
15 | CNc1nc(C)c([N+](=O)[O-])c(Nc2ccc(OC)cc2)n1 | 108%
16 | CCc1c(C)nc2c(OC)cccc2c1Cl | 104%
17 | COc1cc(=O)n(C)c2c(O)cccc12 | 101%
18 | COc1ccc(-c2cc(C(F)(F)F)nc(S(C)(=O)=O)n2)cc1OC | 107% and 110%
19 | C=CCNc1ncnc2ccccc12 | 103%
20 | Cc1ccc2c(C)ccc(O)c2n1 | 101%

Row | Compound | GFP response vs DMSO
21 | O=C(Nc1cccc(Cl)c1)ON=C1c2ccccc2-c2ccccc21 | 107%
22 | O=C(/C=C/Nc1cccc(O)c1)c1ccccc1 | 111%
23 | CCCOCc1ccc(O)c2ncccc12 | 104%
24 | Oc1ccc(Cl)c2cccnc12 | 110%
25 | Cc1cn2c(N)c(C=C3C=C(Cl)C(=O)C(Cl)=C3)c(=O)nc2s1 | 108%
26 | Oc1c(Cl)cc(Cl)c2cccnc12 | 188% (active)
27 | CC(=O)NCCOc1cccc2cccnc12 | 107%
28 | CS(=O)(=O)c1nc(-c2ccc(F)cc2)cc(C(F)(F)F)n1 | 144%
29 | C/C(=N\NC(=O)c1cccc2ccccc12)c1cccnc1 | 104%
30 | CCN(CC)C(=O)Oc1ccnc2cc(Cl)ccc12 | 101%
31 | COc1cccc(OCc2cc(C(=O)N3CCN(C)C(c4ccccc4)C3)no2)c1 (centres undefined) | 106%
32 | O=C(Nc1ccccc1)O/N=C1\CCCCC1c1ccc([N+](=O)[O-])cc1[N+](=O)[O-] (centres undefined) | 106%
33 | Cn1cccc1C(=O)Nc1nc(-c2ccccn2)cs1 | 114%
34 | C=CCNc1nc(N)c([N+](=O)[O-])c(Nc2cccc(Cl)c2)n1 | 104%
35 | CC(=O)Nn1cnc2c(c1=O)C1(CCCCC1)Cc1ccccc1-2 | 106%
36 | Cc1ccc(Nc2cc(=O)[nH]c(=O)[nH]2)cc1C | 104%
37 | Brc1ccc2ncnc(NCc3ccccc3)c2c1 | 107%
38 | Cc1cccc(N/C=C/C(=O)c2ccc(Cl)cc2)c1 | 110%
39 | O=C(Nc1cccc2ccccc12)ON=C1CCCCC1 | 112%
